# ChEMBL document CHEMBL1123311, “Synthesis and antitumor and antiviral properties of 5-halo- and 5-(trifluoromethyl)-2'-deoxyuridine 3',5'-cyclic monophosphates and neutral triesters” (1986)
# Tested on: Human alphaherpesvirus 2
# Assay: Evaluation of antiviral activity against Herpes simplex virus type 2 (HSV-2) strain 196.
# Format: functional
# Conditions: not given
# In short: (§1)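 Virus-induced cytopathogenicity scored in primary rabbit kidney cell cultures. Value is the minimum concentration reducing cytopathogenicity by 50%. Cytotoxicity on uninfected cells was read as the minimal concentration causing a microscopically detectable change in normal cell morphology, tested up to 400 μg/mL.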
row,Structure (SMILES),MIC50 [µg/mL]
1,O=c1[nH]c(=O)n([C@H]2C[C@H](O)[C@@H](COP(=O)(O)O)O2)cc1I,0.7
2,O=c1[nH]c(=O)n([C@H]2C[C@H](O)[C@@H](COP(=O)(O)O)O2)cc1F [5-FLUORODEOXYURIDYLATE],100
3,O=c1[nH]c(=O)n([C@H]2C[C@H](O)[C@@H](CO)O2)cc1C(F)(F)F [TRIFLURIDINE],1
4,O=c1[nH]c(=O)n([C@H]2C[C@H](O)[C@@H](COP(=O)(O)O)O2)cc1Br,0.2
5,O=c1[nH]c(=O)n([C@H]2C[C@H](O)[C@@H](CO)O2)cc1F [FLOXURIDINE],150

# Tested on: Human alphaherpesvirus 2
# Assay: Evaluation of antiviral activity against Herpes simplex virus type 2 (HSV-2) strain G
# Format: functional
# Conditions: not given
# In short: as §1
row,Structure (SMILES),MIC50 [µg/mL]
1,O=c1[nH]c(=O)n([C@H]2C[C@H](O)[C@@H](COP(=O)(O)O)O2)cc1I,0.4
2,O=c1[nH]c(=O)n([C@H]2C[C@H](O)[C@@H](COP(=O)(O)O)O2)cc1F [5-FLUORODEOXYURIDYLATE],7
3,O=c1[nH]c(=O)n([C@H]2C[C@H](O)[C@@H](CO)O2)cc1C(F)(F)F [TRIFLURIDINE],0.6
4,O=c1[nH]c(=O)n([C@H]2C[C@H](O)[C@@H](COP(=O)(O)O)O2)cc1Br,0.2
5,O=c1[nH]c(=O)n([C@H]2C[C@H](O)[C@@H](CO)O2)cc1F [FLOXURIDINE],8

# Tested on: Human alphaherpesvirus 2
# Assay: Evaluation of antiviral activity against Herpes simplex virus type 2 (HSV-2) strain Lyons
# Format: functional
# Conditions: not given
# In short: as §1
row,Structure (SMILES),MIC50 [µg/mL]
1,O=c1[nH]c(=O)n([C@H]2C[C@H](O)[C@@H](COP(=O)(O)O)O2)cc1I,0.2
2,O=c1[nH]c(=O)n([C@H]2C[C@H](O)[C@@H](COP(=O)(O)O)O2)cc1F [5-FLUORODEOXYURIDYLATE],20
3,O=c1[nH]c(=O)n([C@H]2C[C@H](O)[C@@H](CO)O2)cc1C(F)(F)F [TRIFLURIDINE],1
4,O=c1[nH]c(=O)n([C@H]2C[C@H](O)[C@@H](COP(=O)(O)O)O2)cc1Br,0.07
5,O=c1[nH]c(=O)n([C@H]2C[C@H](O)[C@@H](CO)O2)cc1F [FLOXURIDINE],10

# Tested on: Human alphaherpesvirus 1
# Assay: Evaluation of antiviral activity against Herpes simplex virus type 1 (HSV-1) strain F
# Format: functional
# Conditions: not given
# In short: as §1
row,Structure (SMILES),MIC50 [µg/mL]
1,O=c1[nH]c(=O)n([C@H]2C[C@H](O)[C@@H](COP(=O)(O)O)O2)cc1I,0.4
2,O=c1[nH]c(=O)n([C@H]2C[C@H](O)[C@@H](COP(=O)(O)O)O2)cc1F [5-FLUORODEOXYURIDYLATE],10
3,O=c1[nH]c(=O)n([C@H]2C[C@H](O)[C@@H](CO)O2)cc1C(F)(F)F [TRIFLURIDINE],0.7
4,O=c1[nH]c(=O)n([C@H]2C[C@H](O)[C@@H](COP(=O)(O)O)O2)cc1Br,0.2
5,O=c1[nH]c(=O)n([C@H]2C[C@H](O)[C@@H](CO)O2)cc1F [FLOXURIDINE],8

# Tested on: Human alphaherpesvirus 1
# Assay: Evaluation of antiviral activity against Herpes simplex virus type 1 (HSV-1) strain McIntyre
# Format: functional
# Conditions: not given
# In short: as §1
row,Structure (SMILES),MIC50 [µg/mL]
1,O=c1[nH]c(=O)n([C@H]2C[C@H](O)[C@@H](COP(=O)(O)O)O2)cc1I,0.2
2,O=c1[nH]c(=O)n([C@H]2C[C@H](O)[C@@H](COP(=O)(O)O)O2)cc1F [5-FLUORODEOXYURIDYLATE],10
3,O=c1[nH]c(=O)n([C@H]2C[C@H](O)[C@@H](CO)O2)cc1C(F)(F)F [TRIFLURIDINE],0.7
4,O=c1[nH]c(=O)n([C@H]2C[C@H](O)[C@@H](COP(=O)(O)O)O2)cc1Br,0.2
5,O=c1[nH]c(=O)n([C@H]2C[C@H](O)[C@@H](CO)O2)cc1F [FLOXURIDINE],4

# Tested on: L1210
# Assay: Evaluation of antitumor activity against mutant murine leukemia L1210 cells
# Format: functional
# Conditions: Mus musculus, read-out: ID50 (the source's name)
# In short: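 Proliferation of mutant murine leukemia L1210/BdUrd cells, selected from parental L1210/0 for growth in 260 μg/mL 5-bromo-2'-deoxyuridine. Value is the dose inhibiting proliferation by 50%.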
row,Structure (SMILES),IC50 [µg/mL]
1,O=c1[nH]c(=O)n([C@H]2C[C@H](O)[C@@H](COP(=O)(O)O)O2)cc1I,> 500
2,O=c1[nH]c(=O)n([C@H]2C[C@H](O)[C@@H](COP(=O)(O)O)O2)cc1F [5-FLUORODEOXYURIDYLATE],3
3,O=c1[nH]c(=O)n([C@H]2C[C@H](O)[C@@H](CO)O2)cc1C(F)(F)F [TRIFLURIDINE],47
4,O=c1[nH]c(=O)n([C@H]2C[C@H](O)[C@@H](COP(=O)(O)O)O2)cc1Br,457
5,O=c1[nH]c(=O)n([C@H]2C[C@H](O)[C@@H](CO)O2)cc1F [FLOXURIDINE],1.8

# Tested on: L1210
# Assay: Evaluation of cytostatic activity by using antitumor assays against murine leukemia L1210 cells
# Format: functional
# Conditions: Mus musculus, read-out: ID50 (the source's name)
row,Structure (SMILES),IC50 [µg/mL]
1,O=c1[nH]c(=O)n([C@H]2C[C@H](O)[C@@H](COP(=O)(O)O)O2)cc1I,31
2,O=c1[nH]c(=O)n([C@H]2C[C@H](O)[C@@H](COP(=O)(O)O)O2)cc1F [5-FLUORODEOXYURIDYLATE],0.003
3,O=c1[nH]c(=O)n([C@H]2C[C@H](O)[C@@H](CO)O2)cc1C(F)(F)F [TRIFLURIDINE],0.006
4,O=c1[nH]c(=O)n([C@H]2C[C@H](O)[C@@H](COP(=O)(O)O)O2)cc1Br,34.6
5,O=c1[nH]c(=O)n([C@H]2C[C@H](O)[C@@H](CO)O2)cc1F [FLOXURIDINE],0.02

# Tested on: Vesicular stomatitis virus
# Assay: Evaluation of antiviral activity against Vesicular stomatitis virus.
# Format: functional
# Conditions: not given
# In short: as §1
row,Structure (SMILES),MIC50 [µg/mL]
1,O=c1[nH]c(=O)n([C@H]2C[C@H](O)[C@@H](COP(=O)(O)O)O2)cc1I,> 400
2,O=c1[nH]c(=O)n([C@H]2C[C@H](O)[C@@H](COP(=O)(O)O)O2)cc1F [5-FLUORODEOXYURIDYLATE],> 200
3,O=c1[nH]c(=O)n([C@H]2C[C@H](O)[C@@H](CO)O2)cc1C(F)(F)F [TRIFLURIDINE],> 40
4,O=c1[nH]c(=O)n([C@H]2C[C@H](O)[C@@H](COP(=O)(O)O)O2)cc1Br,> 400
5,O=c1[nH]c(=O)n([C@H]2C[C@H](O)[C@@H](CO)O2)cc1F [FLOXURIDINE],> 200

# Tested on: Vaccinia virus
# Assay: Evaluation of antiviral activity against Vaccinia virus
# Format: functional
# Conditions: Orthopoxvirus vaccinia
# In short: as §1
row,Structure (SMILES),MIC50 [µg/mL]
1,O=c1[nH]c(=O)n([C@H]2C[C@H](O)[C@@H](COP(=O)(O)O)O2)cc1I,0.2
2,O=c1[nH]c(=O)n([C@H]2C[C@H](O)[C@@H](COP(=O)(O)O)O2)cc1F [5-FLUORODEOXYURIDYLATE],0.2
3,O=c1[nH]c(=O)n([C@H]2C[C@H](O)[C@@H](CO)O2)cc1C(F)(F)F [TRIFLURIDINE],0.2
4,O=c1[nH]c(=O)n([C@H]2C[C@H](O)[C@@H](COP(=O)(O)O)O2)cc1Br,0.07
5,O=c1[nH]c(=O)n([C@H]2C[C@H](O)[C@@H](CO)O2)cc1F [FLOXURIDINE],0.1

# Tested on: Raji
# Assay: Evaluation of antitumor activity against thymidine kinase deficient Raji cell line
# Format: functional
# Conditions: Homo sapiens, read-out: ID50 (the source's name)
row,Structure (SMILES),IC50 [µg/mL]
1,O=c1[nH]c(=O)n([C@H]2C[C@H](O)[C@@H](COP(=O)(O)O)O2)cc1I,> 500
2,O=c1[nH]c(=O)n([C@H]2C[C@H](O)[C@@H](COP(=O)(O)O)O2)cc1F [5-FLUORODEOXYURIDYLATE],2.41
3,O=c1[nH]c(=O)n([C@H]2C[C@H](O)[C@@H](CO)O2)cc1C(F)(F)F [TRIFLURIDINE],180
4,O=c1[nH]c(=O)n([C@H]2C[C@H](O)[C@@H](COP(=O)(O)O)O2)cc1Br,> 1000
5,O=c1[nH]c(=O)n([C@H]2C[C@H](O)[C@@H](CO)O2)cc1F [FLOXURIDINE],1.55

# Target: Thymidylate synthase (Mus musculus) (UniProt P07607)
# Sequence (P07607 whole entry, looked up): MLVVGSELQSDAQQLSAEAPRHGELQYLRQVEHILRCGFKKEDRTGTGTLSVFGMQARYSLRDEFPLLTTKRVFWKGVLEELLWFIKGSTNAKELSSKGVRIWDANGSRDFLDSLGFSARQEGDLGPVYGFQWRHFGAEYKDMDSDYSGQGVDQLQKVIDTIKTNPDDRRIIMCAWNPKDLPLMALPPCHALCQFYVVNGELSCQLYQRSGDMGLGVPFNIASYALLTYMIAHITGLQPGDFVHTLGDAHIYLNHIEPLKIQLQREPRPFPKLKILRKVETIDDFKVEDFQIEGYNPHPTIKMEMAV
# Assay: Compound was evaluated for the inhibition of L1210 Thymidylate synthase
# Conditions: not given
# In short: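 Thymidylate (dTMP) synthetase inhibition measured with a partially purified extract of L1210 cells as the enzyme source.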
row,Structure (SMILES),Ki/Km
1,O=c1[nH]c(=O)n([C@H]2C[C@H](O)[C@@H](COP(=O)(O)O)O2)cc1F [5-FLUORODEOXYURIDYLATE],0.018
2,O=c1[nH]c(=O)n([C@H]2C[C@H](O)[C@@H](COP(=O)(O)O)O2)cc1Br,2.16

# Organism: Homo sapiens
# Assay: Evaluation for antitumor activity against human lymphoblast Raji cells
# Format: functional
# Conditions: Homo sapiens, Raji; read-out: ID50 (the source's name)
row,Structure (SMILES),IC50 [µg/mL]
1,O=c1[nH]c(=O)n([C@H]2C[C@H](O)[C@@H](COP(=O)(O)O)O2)cc1I,6.8
2,O=c1[nH]c(=O)n([C@H]2C[C@H](O)[C@@H](COP(=O)(O)O)O2)cc1F [5-FLUORODEOXYURIDYLATE],0.013
3,O=c1[nH]c(=O)n([C@H]2C[C@H](O)[C@@H](CO)O2)cc1C(F)(F)F [TRIFLURIDINE],0.15
4,O=c1[nH]c(=O)n([C@H]2C[C@H](O)[C@@H](COP(=O)(O)O)O2)cc1Br,26
5,O=c1[nH]c(=O)n([C@H]2C[C@H](O)[C@@H](CO)O2)cc1F [FLOXURIDINE],0.004

# Tested on: Human alphaherpesvirus 1
# Assay: Evaluation of antiviral activity against Herpes simplex virus type 1 (HSV-1) strain KOS.
# Format: functional
# Conditions: not given
# In short: as §1
row,Structure (SMILES),MIC50 [µg/mL]
1,O=c1[nH]c(=O)n([C@H]2C[C@H](O)[C@@H](COP(=O)(O)O)O2)cc1I,0.2
2,O=c1[nH]c(=O)n([C@H]2C[C@H](O)[C@@H](COP(=O)(O)O)O2)cc1F [5-FLUORODEOXYURIDYLATE],10
3,O=c1[nH]c(=O)n([C@H]2C[C@H](O)[C@@H](CO)O2)cc1C(F)(F)F [TRIFLURIDINE],0.7
4,O=c1[nH]c(=O)n([C@H]2C[C@H](O)[C@@H](COP(=O)(O)O)O2)cc1Br,0.2
5,O=c1[nH]c(=O)n([C@H]2C[C@H](O)[C@@H](CO)O2)cc1F [FLOXURIDINE],6

# Target: Thymidylate synthase (Mus musculus) (UniProt P07607)
# Conditions: not given
row,Structure (SMILES),Ki/Km
1,O=c1[nH]c(=O)n([C@H]2C[C@H](O)[C@@H](COP(=O)(O)O)O2)cc1I,3.54
